Screens (PubChem)
Compounds with a hit are over-represented: about 3.7% of the library has one in this group of screens.
KCNK9 inh: KCNK9 potassium channel inhibitors, primary screen, HEK293 cells, thallium flux; AID 488922, 2010; FluxOR thallium flux fluorescence; active compounds read low; B-score at 10 µM; Potassium channel subfamily K member 9 (Homo sapiens), Q9NPC2; 310,000 compounds, 1.2% hits;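 active = ratio B-score over 3 SD below the library mean, with starting fluorescence within 5 SD of its mean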;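 also: negative B-score means less thallium flux so channel inhibition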
Kir21 inh: inhibitors of mouse Kir2.1 inward-rectifier potassium channel; Inward rectifier potassium channel 2 (Mus musculus), P35561; HEK293-Kir2.1, FluxOR thallium flux fluorescence; active compounds read low; B-score at 10 µM; 310,000 compounds, 0.85% hits; AID 1672, 2009;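 active = fluorescence ratio B-score at or below minus 3 SD of library scores, with starting-brightness B-score within 2 SD, cut at about -4.2 in these data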;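 also: channel flux triggered by added potassium and thallium sulfate stimulus; B-score of peak minus minimum fluorescence over baseline after thallium stimulus; more negative B-score means stronger Kir2.1 block with less thallium influx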
KCNQ1 act: potentiators or activators of KCNQ1 channel, primary screen, cell-based, thallium flux, high-throughput. B-score at 10 µM. Potassium voltage-gated channel subfamily KQT member 1 (Homo sapiens), P51787. CHO-K1 KCNQ1, thallium flux FluxOR fluorescence; active compounds read high. 310,000 compounds, 0.35% hits;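 active = fluorescence ratio B-score, a plate-corrected score, at least three library SD, with initial intensity B-score within 5 SD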
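Assay system: stable KCNQ1 CHO-K1 line; medium: assay buffer, equal DMSO in all wells; timing: 90 min dye loading and 20 min compound exposure, both at room temperature; technique: kinetic FluxOR thallium fluorescence, 10-s 1-Hz baseline, 110-s post-stimulus read; read-out basis: B score of baseline-normalized fluorescence ratio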
KCNK3 inh: human KCNK3 channel inhibitors, primary screen, CHO cells, FluxOR thallium flux, B-score. FluxOR fluorescence; active compounds read low. AID 602410, 2012. 340,000 compounds, 0.84% hits. B-score at 10 µM;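 active = B-score under library mean minus 4 SD, starting fluorescence ratio at most library mean plus 5 SD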;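 also: more negative B-score means stronger inhibition of thallium flux through KCNK3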
Target sequence (O14649 whole entry, looked up): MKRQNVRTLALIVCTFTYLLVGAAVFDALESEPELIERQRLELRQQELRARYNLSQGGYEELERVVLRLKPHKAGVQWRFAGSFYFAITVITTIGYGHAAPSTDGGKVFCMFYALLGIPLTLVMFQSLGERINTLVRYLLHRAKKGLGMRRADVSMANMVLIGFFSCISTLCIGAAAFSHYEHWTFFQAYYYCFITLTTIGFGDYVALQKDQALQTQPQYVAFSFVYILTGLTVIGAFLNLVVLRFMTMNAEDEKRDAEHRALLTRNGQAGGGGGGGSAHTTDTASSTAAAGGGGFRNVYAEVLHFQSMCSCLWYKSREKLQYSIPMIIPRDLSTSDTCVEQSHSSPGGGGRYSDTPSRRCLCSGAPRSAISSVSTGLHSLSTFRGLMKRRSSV
KCNQ1 block: inhibitors of human KCNQ1 channel, primary screen, cell-based, thallium flux, high-throughput; 310,000 compounds, 1.3% hits; CHO-K1 KCNQ1, FluxOR thallium flux fluorescence; active compounds read high; Potassium voltage-gated channel subfamily KQT member 1 (Homo sapiens), P51787; B-score at 10 µM;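 active = compounds whose thallium flux B-score, printed positive for inhibition, exceeds three library SD while starting fluorescence stays within three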;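 also: channel opened by potassium depolarization with thallium stimulus after 20 min compound exposure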
hERG protect: hERG rescue from dofetilide block, primary screen, cell-based, CHO-hERG, FluxOR thallium flux, dofetilide IC70 | Voltage-gated inwardly rectifying potassium channel KCNH2 (Homo sapiens), Q12809 | dofetilide IC70 present | activation (rescue from dofetilide block), less the hit threshold, % at 10 µM | 310,000 compounds, 0.51% hits | AID 1511, 2009;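 active = activation above the mean of controls blocked by dofetilide plus 5 SD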;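 also: thallium influx through hERG after potassium depolarization seen as dye fluorescence rise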
KCNK3 confirm: retest of human KCNK3 channel inhibitors, confirmation, CHO cells, FluxOR thallium flux, triplicate; AID 651638, 2012; shares compounds with KCNK3 inh; ratio percent of control, % at 10 µM; FluxOR fluorescence; 0% buffer, 100% carvedilol maximal block; 2,400 compounds, 99% hits;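 active = ratio percent of control, averaged over triplicates, above buffer control mean plus 5 SD, cut at about 64% in these data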;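 also: ratio is the fluorescence rise from min to max over baseline after thallium stimulus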
KCNK3 noninduced: thallium flux inhibition in non-induced cells, primary screen, counter-screen for KCNK3 inhibitor project, cell-based, non-induced KCNK3 line, FluxOR thallium, triplicate. shares compounds with KCNK3 inh. non-induced KCNK3 parental cells; active compounds read low. 2,400 compounds, 40% hits. AID 651747, 2012. thallium flux ratio (lower = more inhibition) at 10 µM;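 active = thallium flux ratio, averaged over three wells, more than 5 SD below the buffer control mean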;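 also: host cells are CHO cells without KCNK3 induction; ratio is peak minus trough fluorescence over baseline then normalized to buffer controls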
An asterisk follows results filed as active; i = inactive; / = no result shown.

SMILES	KCNK9 inh	Kir21 inh	KCNQ1 act	KCNK3 inh	KCNQ1 block	hERG protect	KCNK3 confirm	KCNK3 noninduced
Cc1cc2nc(C)n(CCCNC(=O)Nc3ccc(F)cc3)c2cc1C	i	0.01	i	i	i	-15	/	/
N#Cc1c(N2CCCCC2)nc(N)c2c(N)nc3c(c12)CC(c1ccccc1)O3 (configuration not stated)	i	-0.3	i	-9.5*	i	-8	119*	0.15*
COc1ccccc1CC(=O)N(Cc1ccccc1)c1cccc(C)c1	i	-2	i	-12*	i	-11	103*	0.15*
Cc1cc(C)c(NC(=O)/C(=C/c2ccco2)c2ccccc2)c(C)c1	i	-1.4	i	-9*	i	-3	108*	i
Cc1ccc(NC(=O)CSc2nc(=O)n(CCN(C)C)c3c2CCCC3)cc1Cl	i	-2.1	i	-10*	i	-11	68*	i
CCc1cccc(CC)c1NC(=O)COC(=O)c1cccc(-c2ccc(OC(C)=O)cc2)c1	i	0.72	i	i	i	-12	/	/
COc1ccccc1OCCCn1c(C)c(C#N)c2ccccc21	i	-2	i	-10*	i	-9	119*	0.16*
Cn1cc([C@@H]2C[C@H]3CN(Cc4cccc(Cl)c4)C(=O)[C@]34CCCN24)c(-c2ccccc2)n1	-7.3*	-1.9	i	-9.7*	i	-6	100*	i
CCOC(=O)/C=C/C(=O)OCC(=O)Nc1ccc([N+](=O)[O-])cc1	i	-0.15	i	i	i	-13	/	/
O=c1ccc2ccc(Oc3ccc([N+](=O)[O-])cc3[N+](=O)[O-])cc2o1	i	-0.96	i	/	i	-7	/	/
COc1ccccc1/C=C1\SC(=S)N(N2C(=O)CCCC2=O)C1=O	i	0.28	i	-9.4*	i	-12	105*	i
CCSc1nc2ccccc2c(=O)n1CCc1ccc(OC)c(OC)c1	i	0.65	i	-9.4*	i	-13	98*	i
CC(C)(C)C(=O)Nc1ccccc1C(=O)NCc1ccco1	i	-0.05	i	-9.3*	i	-13	65*	i
Cc1cc(/C=C2\SC(=S)NC2=O)c(C)n1-c1cccc(O)c1	-7.3*	-2.7	i	-8.9*	i	-17	113*	0.15*
COc1ccc(C2c3ccc(O)cc3Oc3ncn(Cc4ccccc4)c(=N)c32)cc1OC (configuration not stated)	i	0.27	i	-8.9*	i	-14	75*	i
COc1ccc(CN(C)C(C)C(=O)N(C)CC(=O)Nc2ccc(C)cc2)cc1F (configuration not stated)	/	/	/	i	/	/	/	/
CCCCOc1ccc(-c2nnn(C(C)(C)C(=O)OC)n2)cc1	-6.6*	-0.9	i	-11*	i	-9	96*	i
CCc1ccc2c(c1)C1(NN=C(c3ccc(C)cc3)S1)C(=O)N2 (configuration not stated)	i	2.7	i	-8.7*	7*	-23	106*	0.11*
O=C(Nc1nc2c(Br)cccc2s1)C1CC1	i	2.6	i	i	i	-11	/	/
CCOc1ccc(NC(=O)c2cc(S(=O)(=O)N3CCOCC3)cn2C)cc1	i	-0.61	i	i	i	-6	/	/
Cc1cc(C)cc(NC(=S)N(CCN2CCCCC2)Cc2ccco2)c1	i	-1.9	i	-8.9*	i	-3	90*	i
Cc1ccccc1NC(=S)N(CCc1c(C)[nH]c2ccc(F)cc12)Cc1cccnc1	i	0.72	i	i	i	-13	/	/
COc1ccc(CNC(=O)CN2CCC(NC(=O)c3ccc(OC)cc3)CC2)cc1	i	-0.77	i	i	i	-7	/	/
CN(C)c1ccc(/C=N/N2CCN(Cc3ccccc3Cl)CC2)cc1	i	0.02	i	i	i	-4	/	/
Cc1cccc(CSC2=NCCN2S(=O)(=O)c2ccc(F)cc2)c1	i	-1	i	-8.9*	i	-9	105*	i
SMILES	KCNK9 inh	Kir21 inh	KCNQ1 act	KCNK3 inh	KCNQ1 block	hERG protect	KCNK3 confirm	KCNK3 noninduced
CC[C@H](C)/C=C(C)/C=C/C1=CC2=CC(=O)[C@]3(C)OC(=O)[C@@H](C(C)=O)[C@@H]3C2=CO1	i	-1.7	i	-9*	6*	-24	122*	0.078*
Cn1nc(Oc2ncc(C(F)(F)F)cc2Cl)cc1C(F)(F)F	i	1.3	i	i	i	-11	/	/
O=C(Nc1ccccc1N1CCN(c2ccccc2)CC1)c1ccccc1	i	1.2	i	-9.5*	i	-4	113*	0.13*
CCOC(=O)c1cc(-c2csc(COc3ccccc3)n2)on1	i	0.35	i	i	i	-10	/	/
CC1CCC(C(C)C)C(OC(=O)CSc2nnc(N)s2)C1 (configuration not stated)	i	-4.2*	i	-9.7*	i	-8	110*	i
CC12COC3(C(=O)Nc4ccccc4)CC1CCC32C (configuration not stated)	i	1.9	i	i	i	-7	/	/
O=C(CSc1nc(Nc2ccccc2)nc(N2CCOCC2)n1)Nc1cccc([N+](=O)[O-])c1	i	1.1	i	-11*	i	-10	110*	0.15*
O=C1NC(=Nc2ccccc2)S/C1=C/c1cccnc1	i	0.63	i	-11*	i	-8	90*	i
Cn1c(CCCOc2ccc(Cl)cc2Cl)nnc1SCC(=O)Nc1cccc(F)c1	i	-0.77	i	i	i	-7	/	/
CN(Cc1ccccc1)c1oc(COc2ccccc2F)nc1C#N	i	-0.45	i	-13*	i	-11	115*	0.14*
CCCOC(=O)/C(=C\C=C\c1ccco1)NC(=O)c1ccccc1	i	0.58	i	-10*	i	-18	107*	0.15*
COc1ccc(S(=O)(=O)n2nc(OC(=O)c3ccccc3)cc2N)cc1	i	0.11	i	i	i	-12	/	/
